Assay results as given in ChEMBL document CHEMBL1132644, “Substituted isoquinolines and quinazolines as potential antiinflammatory agents. Synthesis and biological evaluation of inhibitors of tumor necrosis factor alpha” (J Med Chem, 1999).

Legend:
Tumor necrosis factor = Tumor necrosis factor (Homo sapiens, UniProt P01375); test: The compound was tested in vitro for inhibitory activity against Tumor necrosis factor alpha from human PMBC cell line by ELISA test.; type: functional, cell-based
Procedure, shortened: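 PBMC isolated from heparinized normal human blood by Ficoll-Histopaque, cultured in RPMI 1640 with 20% autologous plasma and L-glutamine. Compounds were added at 2× in an equal volume, 60 min preincubation, then LPS stimulation. Supernatant was taken 18 h later. TNFα sandwich ELISA (2 µg/mL mouse anti-human capture, BSA block, 2 h at 37 °C), standard curve. IC50 is the µM concentration giving 50% inhibition versus control; a subset was run in ≥3 separate experiments.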

Jurkat = test: Cell toxicity against jurkat cells determined using MTT assay; type: functional, cell-based; conditions: Homo sapiens
Procedure, shortened: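 Jurkat cells, MTT (3-[4,5-dimethylthiazol-2-yl]-2,5-diphenyltetrazolium bromide) read-out. The value is the µM concentration that inhibited growth by 50% of control.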

Tumor necrosis factor, sequence (P01375 whole entry): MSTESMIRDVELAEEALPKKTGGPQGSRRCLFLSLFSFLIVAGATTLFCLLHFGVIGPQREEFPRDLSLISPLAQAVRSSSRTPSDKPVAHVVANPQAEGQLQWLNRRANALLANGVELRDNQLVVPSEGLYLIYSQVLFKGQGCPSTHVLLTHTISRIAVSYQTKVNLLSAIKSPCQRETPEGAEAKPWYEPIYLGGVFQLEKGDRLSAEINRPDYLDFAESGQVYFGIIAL

SMILES | IC50 (Tumor necrosis factor) | IC50 (Jurkat)
CNC(=O)CCCn1ccc2cc(OC)c(OC)cc2c1=O | > 100 µM | –
CCOC(=O)CCCn1c(Cl)nc2cc(OC)c(OC)cc2c1=O | 48 µM | –
CNC(=O)CCCn1cc(Br)c2cc(OC)c(OC)cc2c1=O | > 100 µM | –
CCOC(=O)CCCCn1cnc2cc(OC)c(OC)cc2c1=O | 6 µM | 8 µM
COc1cc2ccnc(NCCO)c2cc1OC | 55 µM | –
CCOC(=O)CCCn1ccc2ccccc2c1=O | 5 µM | > 50 µM
CCOC(=O)CCCn1cc(CN)c2cc(OC)c(OC)cc2c1=O | 13 µM | 7 µM
CCOC(=O)CCCn1cc(Br)c2cc(OC)c(OC)cc2c1=O | 51 µM | –
CCOC(=O)CCCn1c(Nc2ccc(Br)cc2)nc2cc(OC)c(OC)cc2c1=O | > 50 µM | –
CCOC(=O)CCCCn1ccc2cc(OC)c(OC)cc2c1=O | 21 µM | 22 µM
CCOC(=O)CCCn1cc(Br)c2cc(O)c(O)cc2c1=O | 1 µM | 11 µM
CCOC(=O)CCCn1cnc2cc(F)c(F)cc2c1=O | > 25 µM | –
CCOC(=O)CCCN1CNc2ccc(N)cc2C1=O | 10 µM | > 100 µM
CCOC(=O)CCCn1cnc2cc(OC)c(OC)c(Cl)c2c1=O | 22 µM | 89 µM
CCOC(=O)CCCn1ccc2cc(OC(C)=O)c(OC(C)=O)cc2c1=O | – | 40 µM
COc1cc2ccnc(Nc3ccc(Cl)cc3)c2cc1OC | 35 µM | –
COc1cc2ccn(CCCC(=O)OCCN3CCOCC3)c(=O)c2cc1OC | 10 µM | > 100 µM
CCOC(=O)CCCn1cc(F)c2c(F)c(OC)c(OC)cc2c1=O | > 100 µM | –
CCOC(=O)CCCn1cnc2cc(OC)c(OC)c(N)c2c1=O [listing 1 of 2 here] | 15 µM | –
COc1cc2ccn(CCCC(=O)O)c(=O)c2cc1OC | > 100 µM | –
CCOC(=O)CCCn1cnc2cc(OC)c(OC)c(N=[N+]=[N-])c2c1=O | > 25 µM | –

SMILES | IC50 (Tumor necrosis factor) | IC50 (Jurkat)
CCOC(=O)CCCN1CNc2cc(N)ccc2C1=O | 5 µM | > 50 µM
CCOC(=O)CCCn1cc([N+](=O)[O-])c2cc(OC)c(OC)cc2c1=O | 35 µM | –
CCOC(=O)CCCn1cnc2cc(O)c(O)cc2c1=O | 48 µM | –
COc1cc2ccnc(Nc3cccc(Br)c3)c2cc1OC | 37 µM | –
CCOC(=O)CCCn1cnc2cc(N)ccc2c1=O | 9 µM | 13 µM
CCOC(=O)CCCn1ccc2cc(O)c(O)cc2c1=O | 2 µM | 47 µM
CCOC(=O)CCCOc1nc(Nc2ccc(Br)cc2)nc2cc(OC)c(OC)cc12 | > 25 µM | –
COc1cc2ccnc(Nc3ccc(Br)cc3)c2cc1OC | 38 µM | –
CCOC(=O)CCCn1cnc2ccc(F)cc2c1=O | > 25 µM | –
CCOC(=O)CCCn1c(Nc2ccccc2)nc2cc(OC)c(OC)cc2c1=O | > 25 µM | –
CCOC(=O)CCCn1ccc2cc(OC)c(OC)cc2c1=O | 5 µM | > 50 µM
CCOC(=O)CCCn1cc(N)c2cc(OC)c(OC)cc2c1=O | 37 µM | –
CCOC(=O)CCCn1cnc2cc([N+](=O)[O-])ccc2c1=O | > 25 µM | –
CCOC(=O)CCCn1ccc2cc(OC(=O)OCC)c(OC(=O)OCC)cc2c1=O | 11 µM | 40 µM
CCOC(=O)CCCn1c(N)nc2cc(OC)c(OC)cc2c1=O | > 25 µM | –
CCOC(=O)CCn1ccc2cc(OC)c(OC)cc2c1=O | 50 µM | –
CCOC(=O)CCCn1cnc2cc(OC)c(OC)cc2c1=O | 3 µM | 3 µM
CCOC(=O)CCCn1cnc2ccc([N+](=O)[O-])cc2c1=O | > 25 µM | –
CCOC(=O)CCCOc1nc(N(C)C)nc2cc(OC)c(OC)cc12 | > 25 µM | –
CCOC(=O)CCCn1cnc2ccc(Cl)cc2c1=O | > 25 µM | –
CCOC(=O)CCn1cnc2cc(OC)c(OC)cc2c1=O | 9 µM | > 25 µM

SMILES | IC50 (Tumor necrosis factor) | IC50 (Jurkat)
CCOC(=O)CCCn1cc(F)c2cc(OC)c(OC)cc2c1=O | 20 µM | –
CCOC(=O)CCCOc1nc(Cl)nc2cc(OC)c(OC)cc12 | 68 µM | –
CCOC(=O)CCCn1cnc2cc(OC)c(OC)c(N)c2c1=O [listing 2 of 2 here] | 20 µM | > 100 µM
CCOC(=O)CCCOc1nc(Nc2ccccc2)nc2cc(OC)c(OC)cc12 | > 25 µM | –
CCOC(=O)CCCn1c(Nc2ccc(N=[N+]=[N-])cc2)nc2cc(OC)c(OC)cc2c1=O | > 50 µM | –
CCOC(=O)CCCn1cnc2cc(F)ccc2c1=O | > 25 µM | –
CCOC(=O)CCCn1cnc2ccc(Br)cc2c1=O | > 25 µM | –
CCCn1c(=O)n(CCCC(=O)OCC)c(=O)c2nccnc21 | 3 µM | > 25 µM
CCOC(=O)CCCn1cnc2cccc(Cl)c2c1=O | > 25 µM | –
CCOC(=O)CCCn1cnc2ccc(N)cc2c1=O | 4 µM | > 50 µM
CCOC(=O)CCCn1cnc2cc(OC)c(OC)c(NC(C)=O)c2c1=O | > 100 µM | –
CCOC(=O)CCCn1cnc2ccccc2c1=O | > 25 µM | –
CCOC(=O)CCCn1c(N=[N+]=[N-])nc2cc(OC)c(OC)cc2c1=O | 14 µM | > 25 µM
CCOC(=O)CCCn1cnc2cc(Cl)ccc2c1=O | > 25 µM | –
CCOC(=O)CCCn1cnc2cc(OC)c(OC)c([N+](=O)[O-])c2c1=O | 11 µM | > 25 µM
COc1cc2ccnc(Nc3cccc(Cl)c3)c2cc1OC | 33 µM | –
COc1cc2ccnc(Nc3ccccc3)c2cc1OC | > 100 µM | –
CCOC(=O)CCCn1cc(C(C)=O)c2cc(OC)c(OC)cc2c1=O | 15 µM | 47 µM
CCOC(=O)CCCn1cc(C#N)c2cc(OC)c(OC)cc2c1=O | 5 µM | 10 µM
